Sampled rows, rich in hits. Any-hit rate of the full collection: about 1.7%.
CAL PDZ FP-1 = CAL PDZ peptide-binding inhibitors, primary screen, biochemical, fluorescence polarization, Cer-tagged CAL PDZ, HTS | purified CAL PDZ, TMR-peptide fluorescence polarization, 1 h | Golgi-associated PDZ and coiled-coil motif-containing protein (Homo sapiens), Q9HD26 | inhibition, % at 20 µM | actives 0.02% (n = 330,000);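 active = highest replicate inhibition of at least 40%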;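 note: plate controls were DMSO neutral control wells for no effect and unlabeled competitor peptide control wells for full effect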
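System: tagged CAL PDZ domain. Schedule: 1 h room-temperature incubation prior to read. Signal: fluorescence polarization (mP). Measure: percent inhibition from loss of millipolarization.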
C-LANA FP = inhibitors of KSHV C-LANA binding to DNA, primary screen, biochemical, fluorescence polarization, FAM-LBS DNA, MBP-C-LANA, single point; Kaposi's sarcoma herpesvirus LANA C-terminal domain (residues 932-1162) DNA binding; inhibition, % at 9 µM; actives 0.078% (n = 340,000);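 active = highest replicate inhibition at or above 60% at 9 µM, even if other replicates fall short; inactive = all replicates below 60% inhibition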;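 note: 0% = neutral control wells and 100% = 4 µM acridine orange control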
APOBEC3G inh = APOBEC3G DNA deaminase inhibitors, primary screen, biochemical, fluorescence, single-stranded DNA substrate, uHTS. DNA dC->dU-editing enzyme APOBEC-3G (Homo sapiens), Q9HC16. inhibition, % at 20 µM. recombinant A3G, ssDNA deamination FAM/TAMRA fluorescence. AID 493012, 2011. actives 0.28% (n = 330,000);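 active = inhibition of at least 40% at 20 µM, with no more than 30% in the related APOBEC3A deaminase screen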;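 note: plate controls were DMSO wells with A3G for no effect and wells lacking A3G enzyme for full effect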
APOBEC3A inh = APOBEC3A ssDNA deaminase inhibitors, primary screen, selectivity assay for APOBEC3G inhibitor project, biochemical, FAM/TAMRA oligo cleavage fluorescence | recombinant A3A, FAM/TAMRA ssDNA deamination fluorescence | inhibition, % at 20 µM | actives 0.41% (n = 330,000);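 active = at least 40% inhibition at 20 µM here, with at most 30% in a related deaminase screen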;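 note: plate controls were A3A with DMSO for no effect and wells lacking A3A enzyme for full effect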
Target sequence (P31941 whole entry, looked up): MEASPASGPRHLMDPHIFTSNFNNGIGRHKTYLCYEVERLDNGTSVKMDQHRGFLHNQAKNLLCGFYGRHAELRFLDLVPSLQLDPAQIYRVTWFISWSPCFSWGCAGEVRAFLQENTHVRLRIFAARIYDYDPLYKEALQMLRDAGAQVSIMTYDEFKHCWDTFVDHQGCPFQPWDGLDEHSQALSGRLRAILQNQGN
CAL PDZ FP-2 = untagged CAL PDZ binding inhibitors, primary screen, biochemical, fluorescence polarization, HTS. purified CAL PDZ, TMR-peptide fluorescence polarization, 1 h. actives 0.92% (n = 300,000). AID 602252, 2012. inhibition, % at 24.9 µM;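 active = mean inhibition of at least 30% with at least half of replicates also reaching 30%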;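 note: 0% = DMSO neutral control and 100% = excess unlabeled competitor peptide PRC23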
Keap1 Nrf2 FP = Keap1-Nrf2 protein-protein interaction inhibitors, primary screen, biochemical, fluorescence polarization, single point | Keap1 Kelch-Nrf2 peptide fluorescence polarization, 1536-well | inhibition, % at 9.4 µM | actives 0.15% (n = 340,000); in the data active = inhibition above about 12%;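 note: human Keap1 Kelch domain with fluorescein labeled Nrf2 9mer peptide probe; 0% = neutral control wells and 100% = peptide positive control; higher means more block of Keap1 binding to Nrf2 peptide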
Starred values were filed as active, the others as inactive; · = not tested or not shown; + = active, no number.

SMILES	CAL PDZ FP-1	C-LANA FP	APOBEC3G inh	APOBEC3A inh	CAL PDZ FP-2	Keap1 Nrf2 FP
COC(C/C=C\[C@@H](O)COCc1ccccc1)OC	-0.5	1.2	-8.2	-2.0	-1.0	-2.9
O=C(COc1ccc2c(c1)OCO2)Nc1nccs1	-0.1	-0.1	-4.1	-2.5	53.4*	0.1
O=C(Nc1ccc(Nc2ccccc2)cc1)c1cc([N+](=O)[O-])ccc1Cl	9.4	-4.0	-5.8	-6.6	46.3*	1.2
Cc1nn(-c2ccccc2)c2nc(C(Cl)(Cl)Cl)[nH]c(=O)c12	-0.7	2.8	-8.2	-0.7	59.2*	-3.2
Oc1[nH]c2ccccc2c1N=Nc1ccccn1	-1.6	-1.0	·	·	2.8	-3.7
O=C(O)c1[nH]c2ccccc2c1C(c1ccccc1)c1c(C(=O)O)[nH]c2ccccc12	44.9*	0.1	-5.1	-0.5	56.4*	1.3
COCCCNC(=O)C1CCC(=O)N(c2ccc3c(c2)OCO3)C1c1ccc(OC)cc1 (centres undefined)	0.9	-1.5	-2.8	-2.3	+	-1.4
COc1ccc(CCNC(=O)Cn2c(-c3nonc3N)nc3ccccc32)cc1OC	·	1.0	2.2	5.9	40.5*	-4.5
c1ccc(-c2nnc(CN3CCC4(CC3)OCCO4)o2)cc1	0.0	-1.6	-11.1	-5.6	1.6	3.1
Cc1ccc(NC(=O)c2cccs2)cc1NC(=O)c1cccnc1	-0.7	-2.2	6.8	2.5	104.9*	-4.4
CC(C)(C)[C@H]1C=C(C(=O)NCc2ccccc2)O[C@@H](OCCCCO)C1	-0.7	-4.3	-3.6	-0.5	3.0	1.3
CCC(C)NCCOCCOc1ccc(C)cc1Br (centres undefined)	0.9	1.2	-4.0	0.0	7.0	0.0
Cc1cccc(C)c1NC(=O)CSc1ncnc2nc[nH]c12	-1.4	0.5	-4.0	3.3	-2.9	-1.9
COC(=O)c1ccc(CNC(=O)c2ccc(OC)c(S(=O)(=O)NC3CCCC3)c2)cc1	-1.4	-0.8	-4.8	-2.5	-3.7	-1.4
O=C(COC(=O)C1CCC(N2C(=O)C3C4CCC(C4)C3C2=O)CC1)c1ccc(F)cc1 (centres undefined)	-0.3	-2.0	-11.0	-5.1	79.0*	-2.0
Cc1ccc(C(=O)NCCc2ccc(S(=O)(=O)N3CCCC3)cc2)cc1	-0.3	2.8	-6.2	-4.2	43.9*	-3.1
CC(C)CCN1CC(=O)N2[C@@H](Cc3c([nH]c4ccccc34)C2(C)C)C1=O	-0.2	2.6	-3.5	-0.6	61.4*	6.7
COc1ccc(C)cc1S(=O)(=O)N1CCN(C)CC1c1ccccc1 (centres undefined)	-0.9	-0.9	-2.9	-3.1	·	-2.3
COC(=O)C(C)Sc1ncnc2c1nnn2-c1ccc(F)cc1 (centres undefined)	-2.6	0.0	-4.0	-3.1	-1.2	-2.9
N=c1n(CC(=O)c2ccc(Br)s2)c2ccccc2n1Cc1ccccc1	-1.8	-0.2	-6.9	-11.9	38.3*	-0.5
CCCCN(C(=O)CCCc1nc2ccccc2c(=O)[nH]1)c1c(N)n(CC(C)C)c(=O)[nH]c1=O	0.2	-0.9	-4.6	-3.0	-0.9	-2.4
O=C1CC(=O)N(Cc2ccco2)C(=O)N1	0.4	93.8*	92.2	98.1	1.0	-17.9
CCOc1ccc(CCNC(=O)Cn2c(-c3nonc3N)nc3ccccc32)cc1OCC	-2.6	0.6	0.5	-1.2	0.6	-7.8
COc1ccc(C(C)(C)C)cc1NC(=O)CCCN1C(=O)CN(C)C1=O	0.5	-1.3	-8.9	2.5	-4.4	0.9
CCOc1ccccc1CN1C(=O)NC2(CCCCCC2)C1=O	-0.2	-0.3	8.5	-0.9	-0.6	0.8
